Test results published in ChEMBL document CHEMBL3232756, “Synthesis and biological evaluation of N-dehydrodipeptidyl-N,N'-dicyclohexylurea analogs” (Eur J Med Chem, 2014).
≈ marks a conversion by molar mass, not a printed value.

Legend:
Mus musculus [1] = assay: Analgesic activity in Swiss albino mouse assessed as inhibition of acetic acid-induced writhing response at 100 mg/kg, po administered 1 hr before acetic acid challenge after 5 mins; format: functional
Aspergillus niger = assay: Antimicrobial activity against Aspergillus niger MTCC 292 at 0.02 ml of 1 mg/ml after 24 hrs by cup plate method; format: functional; conditions: MTCC 292, 24 h, read-out: DIZ
How it was run: (§1)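 Cup-plate diffusion on Mueller-Hinton/nutrient agar swab-streaked with suspension, 6 mm cups bored. Each compound at 1 mg/ml in DMSO, 0.02 ml per cup; DMSO as solvent control. Amoxicillin for bacteria and fluconazole for fungi at 200 and 500 respectively as references. Incubation 37 °C for 24 h. Inhibition zone diameter in mm, triplicate, mean ± SD.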

Candida albicans = assay: Antimicrobial activity against Candida albicans MTCC 227 at 0.02 ml of 1 mg/ml after 24 hrs by cup plate method; format: functional; conditions: MTCC 227, 24 h, read-out: DIZ; how it was run: as §1
Rattus norvegicus = assay: Antiinflammatory activity in Wister rat assessed as inhibition of carrageenan-induced paw edema at 100 mg/kg, po administered 1 hr before carrageenan challenge measured after 3 hrs by plethysmograph analysis; format: functional
How it was run: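 Rats of either sex, 150–220 g, food withheld 4 h. Compound or diclofenac sodium 100 mg/kg p.o., or 0.5% sodium CMC at 10 ml/kg as vehicle control, given 1 h before 0.05 ml of 1% carrageenan subplantar into the right hind paw. Paw volume read by water-displacement plethysmograph at 0, 30, 60, 120 and 180 min. % edema inhibition = 100(1−Vt/Vc); n=5, control n=6; ANOVA/Dunnett.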

[2] = Antioxidant activity assessed as trolox equivalents of cupric reducing antioxidant capacity after 30 mins; format: functional
How it was run: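 Mix of 1 ml CuCl2 (10 mM), 1 ml ethanolic neocuproine (7.5 mM), 1 ml ammonium acetate buffer (pH 7.0, 1 M), 1 ml compound or standard solution and 0.1 ml water, total 4.1 ml. A450 read after 30 min against reagent blank. TEAC = ε test/ε Trolox.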

Mus musculus [3] = assay: Acute toxicity in Swiss albino mouse assessed as mortality up to 1500 mg/kg, po; format: organism-based; design: dose 1500 mg/kg, route oral; conditions: in vivo
How it was run: (§2)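 Swiss albino mice (6–8 weeks, 25–30 g) were dosed orally at 500, 1000 or 1500 mg/kg, following OECD guidelines. Body weight, food and water intake, behavioural patterns and mortality were recorded and compared with a control group.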

Brain = assay: Antioxidant activity against lipid peroxidation in Wister rat brain homogenates assessed as thiobarbituric acid reactive substance formation after 30 mins by spectrophotometer analysis; format: functional, tissue-based; conditions: 0.5 h
How it was run: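 Whole brain minus cerebellum from overnight-fasted rats of either sex, 200–220 g. Homogenized 10% w/v in 0.15 M KCl and spun at 800 rpm for 10 min. Reaction incubated 37 °C for 30 min, then TBA:TCA (1:1) and BHT added, heated 80 °C for 20 min, cooled, centrifuged, A532 read.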

Bacillus subtilis = assay: Antimicrobial activity against Bacillus subtilis MTCC 441 at 0.02 ml of 1 mg/ml after 24 hrs by cup plate method; format: functional; conditions: MTCC 441, 24 h, read-out: DIZ; how it was run: as §1
Escherichia coli = assay: Antimicrobial activity against Escherichia coli ESS 2231 at 0.02 ml of 1 mg/ml after 24 hrs by cup plate method; format: functional; conditions: ESS 2231, 24 h, read-out: DIZ; how it was run: as §1
[4] = Cytotoxicity against brine shrimps larvae assessed as mortality after 24 hrs; format: organism-based; conditions: artemia, in vivo; read-out: ED50
How it was run: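 Shrimp eggs were hatched in filtered artificial sea water (38 g sea salt/L) in a divided tank. Larvae were exposed in vials at several concentrations under a lamp, and survivors were counted 24 h later. ED50 and 95% confidence intervals were derived from % larvae surviving by Finney probit analysis.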

Mus musculus [5] = assay: Acute toxicity in Swiss albino mouse assessed as gross behavioral changes up to 1500 mg/kg, po; format: organism-based; design: dose 1500 mg/kg, route oral; conditions: in vivo; how it was run: as §2
[6] = Antioxidant activity assessed as hydroxyl radical scavenging activity after 15 mins; format: functional
How it was run: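 Deoxyribose degradation mix: 2-deoxy-2-ribose 2.8 mM, KH2PO4–KOH 20 mM pH 7.4, FeCl3, EDTA, H2O2 1.0 mM, ascorbic acid, plus compound in methanol. Incubated 1 h at 37 °C. A 0.5 ml aliquot taken with 1 ml 2.8% TCA and 1 ml 1% TBA, heated 90 °C for 15 min, cooled, A532 read. % inhibition against blank.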

Staphylococcus aureus = assay: Antimicrobial activity against Staphylococcus aureus MTCC 96 at 0.02 ml of 1 mg/ml after 24 hrs by cup plate method; format: functional; conditions: MTCC 96, 24 h, read-out: DIZ; how it was run: as §1
[7] = test system: Radical scavenging activity; assay: Antioxidant activity assessed as DPPH radical scavenging activity after 20 to 30 mins; format: functional
How it was run: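 Test solution (2 ml at 25, 50, 75, 100, 125) mixed with 2 ml ethanolic DPPH, held in the dark at ambient temperature 20–30 min, then A517 read against an ethanol blank. Tocopherol used as standard. % scavenging = (Acontrol−Atest)/Acontrol×100, run in triplicate. IC50 read graphically from the % scavenging versus concentration plot.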

Pseudomonas aeruginosa = assay: Antimicrobial activity against Pseudomonas aeruginosa MTCC 1688 at 0.02 ml of 1 mg/ml after 24 hrs by cup plate method; format: functional; conditions: MTCC 1688, 24 h, read-out: DIZ; how it was run: as §1

Q: Which inhibition in vivo at 100 mg/kg (Mus musculus [1]) does the source give for `O=C(NCC(=O)N(C(=O)NC1CCCCC1)C1CCCCC1)/C(=C\c1ccccc1)NC(=O)c1ccccc1` here?
A: 54%

Q: And the zone of inhibition at 1000 µg/mL (Aspergillus niger)?
A: 19.1 mm

Q: What about the zone of inhibition at 1000 µg/mL (Candida albicans) of the same molecule?
A: 20.7 mm

Q: And the inhibition in vivo at 100 mg/kg (Rattus norvegicus)?
A: 35.5%

Q: And the TEAC (Trolox equivalents) [2]?
A: 0.89

Q: And the Activity (Mus musculus [3])?
A: Non-toxic

Q: And the IC50 (Brain)?
A: 58.8 µM

Q: What about the zone of inhibition at 1000 µg/mL (Bacillus subtilis) of the same molecule?
A: 19.2 mm

Q: What about the zone of inhibition at 1000 µg/mL (Escherichia coli) of the same molecule?
A: 20.2 mm

Q: And the LC50 at 24 h [4]?
A: 6.02 µg/mL (≈ 11.3 µM)

Q: And the Activity (Mus musculus [5])?
A: Non-toxic

Q: What about the IC50 [6] of the same molecule?
A: 57.1 µM

Q: And the zone of inhibition at 1000 µg/mL (Staphylococcus aureus)?
A: 18.1 mm

Q: And the IC50 [7]?
A: 49.8 µM

Q: And the zone of inhibition at 1000 µg/mL (Pseudomonas aeruginosa)?
A: 19.4 mm

Q: Which results are given for `COc1cc(/C=C(/NC(=O)c2ccccc2)C(=O)NC(CS)C(=O)N(C(=O)NC2CCCCC2)C2CCCCC2)ccc1O` (configuration not stated)?
A: inhibition in vivo at 100 mg/kg (Mus musculus [1]): 48%; zone of inhibition at 1000 µg/mL (Aspergillus niger): 19.3 mm; zone of inhibition at 1000 µg/mL (Candida albicans): 20.4 mm; inhibition in vivo at 100 mg/kg (Rattus norvegicus): 38.4%; TEAC (Trolox equivalents) [2]: 3.6; Activity (Mus musculus [3]): Non-toxic; IC50 (Brain): 81.6 µM; zone of inhibition at 1000 µg/mL (Bacillus subtilis): 20.2 mm; zone of inhibition at 1000 µg/mL (Escherichia coli): 24.6 mm; Activity (Mus musculus [5]): Non-toxic; IC50 [6]: 92.8 µM; zone of inhibition at 1000 µg/mL (Staphylococcus aureus): 22.1 mm; zone of inhibition at 1000 µg/mL (Pseudomonas aeruginosa): 20.8 mm

Q: For `CC(=O)Oc1ccccc1C(=O)O` [ASPIRIN], which inhibition in vivo at 100 mg/kg (Mus musculus [1]) is on record?
A: 63.1%

Q: For `O=C(NCC(=O)N(C(=O)NC1CCCCC1)C1CCCCC1)/C(=C\c1ccc(O)cc1)NC(=O)c1ccccc1`, which inhibition in vivo at 100 mg/kg (Mus musculus [1]) is on record?
A: 27.6%

Q: What about the zone of inhibition at 1000 µg/mL (Aspergillus niger) of the same molecule?
A: 12.4 mm

Q: And the zone of inhibition at 1000 µg/mL (Candida albicans)?
A: 13.2 mm

Q: What about the inhibition in vivo at 100 mg/kg (Rattus norvegicus) of the same molecule?
A: 31.5%

Q: What about the TEAC (Trolox equivalents) [2] of the same molecule?
A: 2.91

Q: What about the Activity (Mus musculus [3]) of the same molecule?
A: Non-toxic

Q: What about the IC50 (Brain) of the same molecule?
A: 65.6 µM

Q: What about the zone of inhibition at 1000 µg/mL (Bacillus subtilis) of the same molecule?
A: 22.4 mm

Q: What about the zone of inhibition at 1000 µg/mL (Escherichia coli) of the same molecule?
A: 19.8 mm

Q: And the LC50 at 24 h [4]?
A: 9.1 µg/mL (≈ 16.6 µM)

Q: What about the Activity (Mus musculus [5]) of the same molecule?
A: Non-toxic

Q: And the IC50 [6]?
A: 74.7 µM

Q: What about the zone of inhibition at 1000 µg/mL (Staphylococcus aureus) of the same molecule?
A: 13.4 mm

Q: What about the IC50 [7] of the same molecule?
A: 51 µM

Q: And the zone of inhibition at 1000 µg/mL (Pseudomonas aeruginosa)?
A: 18.5 mm

Q: For `O=C(NCC(=O)N(C(=O)NC1CCCCC1)C1CCCCC1)/C(=C\c1ccc(Cl)cc1)NC(=O)c1ccccc1`, which inhibition in vivo at 100 mg/kg (Mus musculus [1]) is on record?
A: 27.6%

Q: What about the zone of inhibition at 1000 µg/mL (Aspergillus niger) of the same molecule?
A: 13.5 mm

Q: What about the zone of inhibition at 1000 µg/mL (Candida albicans) of the same molecule?
A: 12.7 mm

Q: What about the inhibition in vivo at 100 mg/kg (Rattus norvegicus) of the same molecule?
A: 15.2%

Q: And the TEAC (Trolox equivalents) [2]?
A: 0.93

Q: What about the Activity (Mus musculus [3]) of the same molecule?
A: Non-toxic

Q: And the IC50 (Brain)?
A: 96.8 µM

Q: What about the zone of inhibition at 1000 µg/mL (Bacillus subtilis) of the same molecule?
A: 13.5 mm

Q: What about the zone of inhibition at 1000 µg/mL (Escherichia coli) of the same molecule?
A: 16.3 mm

Q: And the Activity (Mus musculus [5])?
A: Non-toxic

Q: What about the IC50 [6] of the same molecule?
A: 83.7 µM

Q: And the zone of inhibition at 1000 µg/mL (Staphylococcus aureus)?
A: 11.8 mm

Q: What about the IC50 [7] of the same molecule?
A: 83.7 µM

Q: And the zone of inhibition at 1000 µg/mL (Pseudomonas aeruginosa)?
A: 9.2 mm

Q: With `COc1ccc(/C=C(/NC(=O)c2ccccc2)C(=O)NCC(=O)N(C(=O)NC2CCCCC2)C2CCCCC2)cc1` as the molecule, how does the inhibition in vivo at 100 mg/kg (Mus musculus [1]) read?
A: 39.6%

Q: And the zone of inhibition at 1000 µg/mL (Aspergillus niger)?
A: 18.8 mm

Q: What about the zone of inhibition at 1000 µg/mL (Candida albicans) of the same molecule?
A: 19.6 mm

Q: And the inhibition in vivo at 100 mg/kg (Rattus norvegicus)?
A: 12%

Q: And the TEAC (Trolox equivalents) [2]?
A: 1.24

Q: What about the Activity (Mus musculus [3]) of the same molecule?
A: Non-toxic

Q: And the IC50 (Brain)?
A: 108 µM

Q: And the zone of inhibition at 1000 µg/mL (Bacillus subtilis)?
A: 11.3 mm

Q: What about the zone of inhibition at 1000 µg/mL (Escherichia coli) of the same molecule?
A: 15.8 mm

Q: What about the Activity (Mus musculus [5]) of the same molecule?
A: Non-toxic

Q: What about the IC50 [6] of the same molecule?
A: 92.7 µM

Q: What about the zone of inhibition at 1000 µg/mL (Staphylococcus aureus) of the same molecule?
A: 14.3 mm

Q: And the IC50 [7]?
A: 92.7 µM

Q: And the zone of inhibition at 1000 µg/mL (Pseudomonas aeruginosa)?
A: 10.3 mm

Q: Which inhibition in vivo at 100 mg/kg (Mus musculus [1]) does the source give for `CC(C)c1ccc(/C=C(/NC(=O)c2ccccc2)C(=O)NCC(=O)N(C(=O)NC2CCCCC2)C2CCCCC2)cc1` here?
A: 47.4%

Q: And the zone of inhibition at 1000 µg/mL (Aspergillus niger)?
A: 21.2 mm

Q: And the zone of inhibition at 1000 µg/mL (Candida albicans)?
A: 13.1 mm

Q: What about the inhibition in vivo at 100 mg/kg (Rattus norvegicus) of the same molecule?
A: 26%

Q: And the TEAC (Trolox equivalents) [2]?
A: 1.19

Q: And the Activity (Mus musculus [3])?
A: Non-toxic

Q: And the IC50 (Brain)?
A: 60.4 µM

Q: And the zone of inhibition at 1000 µg/mL (Bacillus subtilis)?
A: 18.4 mm

Q: What about the zone of inhibition at 1000 µg/mL (Escherichia coli) of the same molecule?
A: 18.1 mm

Q: What about the Activity (Mus musculus [5]) of the same molecule?
A: Non-toxic

Q: And the IC50 [6]?
A: 60.4 µM

Q: And the zone of inhibition at 1000 µg/mL (Staphylococcus aureus)?
A: 16.4 mm

Q: What about the IC50 [7] of the same molecule?
A: 61 µM

Q: And the zone of inhibition at 1000 µg/mL (Pseudomonas aeruginosa)?
A: 17.3 mm

Q: With `COc1cc([C@@H]2c3cc4c(cc3[C@H](O)[C@H]3COC(=O)[C@H]23)OCO4)cc(OC)c1OC` [PODOFILOX] as the molecule, how does the LC50 at 24 h [4] read?
A: 3.77 µg/mL (≈ 9.1 µM)
